In ChEMBL document CHEMBL3817796, “Discovery of Novel 15-Lipoxygenase Activators To Shift the Human Arachidonic Acid Metabolic Network toward Inflammation Resolution” (J Med Chem, 2016) one finds %max and Kd data, which are given here for two compounds.

Test [1] concerns the target T1, Polyunsaturated fatty acid lipoxygenase ALOX15 (Homo sapiens) (UniProt P16050).
T1 sequence (whole entry): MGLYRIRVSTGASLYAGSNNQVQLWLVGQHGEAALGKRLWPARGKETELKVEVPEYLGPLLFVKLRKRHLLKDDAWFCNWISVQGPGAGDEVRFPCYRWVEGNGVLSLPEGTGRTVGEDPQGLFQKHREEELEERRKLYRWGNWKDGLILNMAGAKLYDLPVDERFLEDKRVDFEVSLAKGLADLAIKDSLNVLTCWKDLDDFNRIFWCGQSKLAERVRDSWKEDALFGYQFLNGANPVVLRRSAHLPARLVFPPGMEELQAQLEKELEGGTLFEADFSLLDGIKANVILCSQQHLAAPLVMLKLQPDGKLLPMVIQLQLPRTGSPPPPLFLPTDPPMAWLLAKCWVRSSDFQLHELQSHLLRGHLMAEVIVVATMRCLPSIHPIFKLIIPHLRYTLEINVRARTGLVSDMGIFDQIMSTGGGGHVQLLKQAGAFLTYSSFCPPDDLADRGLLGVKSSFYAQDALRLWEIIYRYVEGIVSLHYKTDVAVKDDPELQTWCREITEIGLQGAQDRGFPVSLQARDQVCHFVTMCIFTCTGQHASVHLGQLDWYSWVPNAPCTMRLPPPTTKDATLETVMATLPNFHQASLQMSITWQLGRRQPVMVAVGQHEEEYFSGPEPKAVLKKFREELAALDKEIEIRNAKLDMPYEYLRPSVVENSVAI
As to the kind of experiment: Activation of wild-type His6-tagged human 15-LOX expressed in Escherichia coli Rosetta DE3 assessed as 15-HpETE formation at 40 uM pre-incubated for 1 min before arachidonic acid substrate addition by cell free assay.

Test [2] concerns the target T2, Polyunsaturated fatty acid lipoxygenase ALOX15 (Homo sapiens, UniProt P16050).
T2 sequence (P16050 whole entry): T1 sequence (whole entry)
Nature of the test: Binding affinity to wild-type His6-tagged human 15-LOX expressed in Escherichia coli Rosetta DE3 by SPR assay. Summed up:
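15-LOX amine-coupled to a CM5 chip at 800 RU, 25 °C, in PBS-P pH 7.4. Compound concentrations in 5% DMSO injected serially; regenerated by buffer washing. KD from Hill fit of response units.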
(In general: SPR reads the build-up and loss of mass on a sensor chip optically.)

SMILES strings stand for the structures.

Regarding `C[n+]1cn(/N=C/c2ccccc2)c2ccccc21`, the %max in test [1] came out at 61%. In test [2], binding was characterised by a dissociation constant (Kd) of 15.3 µM.
On the same counts, the results for `c1cc2c3c(cccc3c1)-c1n[n+]3cc4ccccn4c3cc1-2` are 84% and 4.4 µM.

The Kd is the free concentration of one partner at which half of the binding sites on the other are occupied at equilibrium, for simple one-to-one binding. Low values mean a tighter complex, high ones a looser complex.
